From ChEMBL document CHEMBL1821697, “Design and synthesis of brain penetrant selective JNK inhibitors with improved pharmacokinetic properties for the prevention of neurodegeneration” (Bioorg Med Chem Lett, 2011)

Experiments:
[1] = target: Mitogen-activated protein kinase 10 (Homo sapiens, UniProt P53779); assay: Inhibition of recombinant JNK3 using ser73 of c-jun as substrate preincubated for 15 mins measured after 60 mins by TR-FRET assay
How it was run: (§1)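 Recombinant JNK enzyme assay run at 10 µM ATP. IC50 values are means of at least three experiments.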

[2] = target: Mitogen-activated protein kinase 8 (Homo sapiens, UniProt P45983); assay: Inhibition of recombinant JNK1 using ser73 of c-jun as substrate preincubated for 15 mins measured after 60 mins by TR-FRET assay; how it was run: as §1
Chain of Mitogen-activated protein kinase 8 (P45983 whole entry): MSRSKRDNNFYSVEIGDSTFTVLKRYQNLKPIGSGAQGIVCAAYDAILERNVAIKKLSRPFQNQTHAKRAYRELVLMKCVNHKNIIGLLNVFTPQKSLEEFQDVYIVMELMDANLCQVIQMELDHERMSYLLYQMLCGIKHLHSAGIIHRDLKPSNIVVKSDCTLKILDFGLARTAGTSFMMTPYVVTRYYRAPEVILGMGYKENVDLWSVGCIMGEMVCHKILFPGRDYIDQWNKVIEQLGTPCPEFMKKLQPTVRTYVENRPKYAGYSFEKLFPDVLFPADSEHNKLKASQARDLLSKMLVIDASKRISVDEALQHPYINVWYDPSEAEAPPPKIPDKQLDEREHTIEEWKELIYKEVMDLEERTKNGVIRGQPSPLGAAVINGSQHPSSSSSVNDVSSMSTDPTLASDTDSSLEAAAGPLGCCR

[3] = target: Mitogen-activated protein kinase 9 (Homo sapiens, UniProt P45984); assay: Inhibition of recombinant JNK2 using ser73 of c-jun as substrate preincubated for 15 mins measured after 60 mins by TR-FRET assay; how it was run: as §1
Chain of Mitogen-activated protein kinase 9 (P45984 whole entry): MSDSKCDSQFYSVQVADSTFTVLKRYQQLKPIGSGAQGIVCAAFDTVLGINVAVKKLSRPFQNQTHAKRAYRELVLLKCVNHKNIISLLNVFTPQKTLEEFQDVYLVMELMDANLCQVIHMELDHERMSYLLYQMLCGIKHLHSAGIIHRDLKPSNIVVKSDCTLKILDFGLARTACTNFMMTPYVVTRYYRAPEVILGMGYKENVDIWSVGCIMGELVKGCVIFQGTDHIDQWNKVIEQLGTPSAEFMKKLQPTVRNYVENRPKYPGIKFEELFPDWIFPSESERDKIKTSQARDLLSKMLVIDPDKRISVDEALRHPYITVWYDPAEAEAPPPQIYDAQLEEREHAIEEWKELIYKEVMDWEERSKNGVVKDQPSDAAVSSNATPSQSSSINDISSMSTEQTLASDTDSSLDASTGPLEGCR

[4] = Oxidative metabolic stability in mouse liver microsomes assessed as compound remaining at 1 uM after 30 mins; format: ADME, Microsome; settings: read-out: Stability
How it was run: (§2)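 Test compound was incubated with mouse, rat or human liver microsomes for 30 min. The read-out is percent of parent compound remaining.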

[5] = Oxidative metabolic stability in rat liver microsomes assessed as compound remaining at 1 uM after 30 mins; format: ADME, Microsome; settings: read-out: Stability; how it was run: as §2
[6] = Oxidative metabolic stability in human liver microsomes assessed as compound remaining at 1 uM after 30 mins; format: ADME, Microsome; settings: read-out: Stability; how it was run: as §2
[7] = target: Mitogen-activated protein kinase 14 (Homo sapiens, UniProt Q16539); assay: Inhibition of recombinant p38alpha Thr69/71 of ATF-2 as substrate preincubated for 15 mins measured after 60 mins by TR-FRET assay
Chain of Mitogen-activated protein kinase 14 (Q16539 whole entry): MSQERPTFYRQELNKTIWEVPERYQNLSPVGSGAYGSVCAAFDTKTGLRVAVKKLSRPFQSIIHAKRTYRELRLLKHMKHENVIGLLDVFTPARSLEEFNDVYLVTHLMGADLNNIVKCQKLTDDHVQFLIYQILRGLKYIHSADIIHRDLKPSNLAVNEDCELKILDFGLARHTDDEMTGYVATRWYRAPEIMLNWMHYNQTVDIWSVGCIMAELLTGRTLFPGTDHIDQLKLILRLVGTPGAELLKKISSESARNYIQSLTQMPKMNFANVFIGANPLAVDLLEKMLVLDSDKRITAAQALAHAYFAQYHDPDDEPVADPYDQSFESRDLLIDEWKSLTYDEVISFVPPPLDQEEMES

[8] = target: Mitogen-activated protein kinase 1 (Homo sapiens, UniProt P28482); assay: Inhibition of recombinant ERK2 using Ser383 of Elk-1 as substrate preincubated for 15 mins measured after 60 mins by TR-FRET assay
Chain of Mitogen-activated protein kinase 1 (P28482 whole entry): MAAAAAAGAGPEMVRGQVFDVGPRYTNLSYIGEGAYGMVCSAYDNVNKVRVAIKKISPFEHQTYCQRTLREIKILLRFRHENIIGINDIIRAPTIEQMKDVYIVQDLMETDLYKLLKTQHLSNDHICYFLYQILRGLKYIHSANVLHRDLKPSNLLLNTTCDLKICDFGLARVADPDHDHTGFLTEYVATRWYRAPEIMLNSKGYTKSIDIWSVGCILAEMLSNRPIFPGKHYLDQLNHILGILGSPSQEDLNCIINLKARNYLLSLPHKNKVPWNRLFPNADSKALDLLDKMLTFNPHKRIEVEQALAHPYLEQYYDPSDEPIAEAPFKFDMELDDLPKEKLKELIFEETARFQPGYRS

[9] = Apparent permeability from apical to basolateral side of MDCK2 cells at 5 uM after 120 mins by LC/MS/MS method; format: ADME, cell-based, Canis lupus familiaris, MDCK-II; settings: dog, MDCK
MDR1 = assay: Efflux ratio of permeability across MDCK2 expressing MDR1 at 5 uM after 120 mins by LC/MS/MS method; format: ADME, Canis lupus familiaris, MDCK-II; settings: dog, MDCK-MDR1
[10] = AUC in mouse brain at 1 mg/kg, iv; format: ADME, organism-based; design: dose 1 mg/kg, route intravenous
How it was run: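 Mice were dosed intravenously at 1 mg/kg. Brain exposure was expressed as AUC (ng h/mL) alongside the brain/plasma ratio.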

[11] = Ratio of drug level in brain to plasma in mouse at 1 mg/kg, iv; format: ADME, organism-based; design: dose 1 mg/kg, route intravenous; settings: read-out: BPR
How it was run: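 Single intravenous dose of 1 mg/kg in mice. Brain exposure was reported as brain AUC (ng h/mL), together with the brain-to-plasma ratio.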

[12] = Half life in rat at 1 mg/kg, iv; format: ADME, organism-based; design: dose 1 mg/kg, route intravenous; settings: in vivo
How it was run: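 Rats were given a single intravenous dose of 1 mg/kg. Half-life is reported in min, together with clearance (mL/h/kg).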

Rattus norvegicus [13] = assay: AUC in rat at 2 mg/kg, po; format: ADME, organism-based, Plasma; design: dose 2 mg/kg, route oral; settings: in vivo
How it was run: (§3)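 Rats received an oral dose of 2 mg/kg. Plasma AUC is reported in nmol h/mL. Oral bioavailability (F%) was calculated against a 1 mg/kg intravenous dose.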

Rattus norvegicus [14] = assay: Oral bioavailability in rat at 2 mg/kg; format: ADME, organism-based; settings: in vivo; how it was run: as §3
[15] = Solubility of the compound in Hank's buffered salt solution at 20 mM at pH 7.4 after 1 hr; format: physicochemical

Chain of Mitogen-activated protein kinase 10 (P53779 whole entry): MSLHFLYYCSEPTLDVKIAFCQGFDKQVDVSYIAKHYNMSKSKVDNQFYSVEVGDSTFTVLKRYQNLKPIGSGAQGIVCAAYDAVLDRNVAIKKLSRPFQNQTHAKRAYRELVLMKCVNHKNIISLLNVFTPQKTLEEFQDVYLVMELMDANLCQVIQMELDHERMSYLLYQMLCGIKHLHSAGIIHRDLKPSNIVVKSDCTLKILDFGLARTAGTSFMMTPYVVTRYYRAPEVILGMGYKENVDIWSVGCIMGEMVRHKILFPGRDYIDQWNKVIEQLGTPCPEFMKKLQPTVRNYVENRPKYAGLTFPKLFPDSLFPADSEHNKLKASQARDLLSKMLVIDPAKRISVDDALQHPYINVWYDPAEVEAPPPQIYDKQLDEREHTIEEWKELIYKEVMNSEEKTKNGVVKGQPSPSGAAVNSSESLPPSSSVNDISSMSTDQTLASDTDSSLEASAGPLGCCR

| Structure (SMILES) | IC50 [1] [nM] | IC50 [2] [nM] | IC50 [3] [nM] | remaining at 0.5 h, 1 µM [4] [%] | remaining at 0.5 h, 1 µM [5] [%] | remaining at 0.5 h, 1 µM [6] [%] | IC50 [7] [µM] | IC50 [8] [µM] | Papp A→B at 2 h, 5 µM [9] [×10⁻⁶ cm/s] | efflux ratio at 2 h, 5 µM (MDR1) | AUC [10] [ng·h/mL] | Kp [11] | half-life [12] [min] | AUC (Rattus norvegicus [13]) [ng·h/mL] | F (Rattus norvegicus [14]) [%] | solubility at 1 h, 20000 µM [15] [µM] |
| --- | --- | --- | --- | --- | --- | --- | --- | --- | --- | --- | --- | --- | --- | --- | --- | --- |
| O=C(Cc1ccc(C(F)(F)F)c2ncccc12)Nc1scc(Cl)c1-c1ncn[nH]1 | 183 | 81 | 24 | 3 | 1 | 32 |  |  |  |  |  |  |  |  |  |  |
| O=C(Cc1cc(F)cc2ncccc12)Nc1scc(Br)c1-c1ncn[nH]1 | 41 | 14 | 140 | 5 | 18 | 42 |  |  |  |  |  |  |  |  |  |  |
| O=C(Cn1c(=O)ccc2ccc(OC(F)(F)F)cc21)Nc1scc(Br)c1-c1ncn[nH]1 | 19 | 11 | 68 | 10 | 26 | 29 |  |  |  |  |  |  |  |  |  |  |
| O=C(Cc1cccc2ncc(F)cc12)Nc1scc(Br)c1-c1nc[nH]n1 | 30 | 17 | 92 | 2 | 17 | 39 |  |  |  |  |  |  |  |  |  |  |
| O=C(Cn1c(=O)ccc2c(C(F)(F)F)cccc21)Nc1scc(Br)c1-c1ncn[nH]1 | 71 | 31 | 193 | 27 | 1 | 49 |  |  |  |  |  |  |  |  |  |  |
| O=C(Cc1ccc(F)c2cnccc12)Nc1scc(Br)c1-c1ncn[nH]1 | 24 | 16 | 68 | 34 | 5 | 44 |  |  |  |  |  |  |  |  |  |  |
| O=C(Cc1cccc2ncc(C(F)(F)F)cc12)Nc1scc(Br)c1-c1nc[nH]n1 | 52 | 21 | 164 | 3 | 20 | 37 |  |  |  |  |  |  |  |  |  |  |
| O=C(Cc1cc(C(F)(F)F)cc2ncccc12)Nc1scc(Br)c1-c1nnc[nH]1 | 280 | 178 | 337 | 3 | 16 | 31 |  |  |  |  |  |  |  |  |  |  |
| O=C(Cn1c(=O)ccc2nc(C(F)(F)F)ccc21)Nc1scc(Br)c1-c1ncn[nH]1 | 14 | 8 | 38 | 35 | 2 | 64 |  |  |  |  |  |  |  |  |  |  |
| O=C(CN1C(=O)CCc2ncccc21)Nc1scc(Br)c1-c1nccs1 | 15 | 13 | 145 | 0 | 0 | 3 |  |  |  |  |  |  |  |  |  |  |
| O=C(Cc1cccc2cnccc12)Nc1scc(Cl)c1-c1ncn[nH]1 |  |  |  |  | 9 |  |  |  |  |  | 88 | 0.4 |  |  |  | 25 |
| N#Cc1csc(NC(=O)CN2C(=O)CCc3ccccc32)c1-c1ncn[nH]1 |  |  |  |  | 0 |  |  |  |  |  |  |  |  |  |  | 95 |
| O=C(CN1C(=O)CCc2ccccc21)Nc1scc(Br)c1-c1ncn[nH]1 |  |  |  | 0 | 0 | 24 |  |  |  |  |  |  |  |  |  |  |
| O=C(Cn1c(=O)ccn2nc(C(F)(F)F)cc12)Nc1scc(Br)c1-c1ncn[nH]1 | 14 | 3 | 36 | 3 | 42 | 48 |  |  |  |  |  |  |  |  |  |  |

Now from value to molecule:

| IC50 [1] [nM] | IC50 [2] [nM] | IC50 [3] [nM] | remaining at 0.5 h, 1 µM [4] [%] | remaining at 0.5 h, 1 µM [5] [%] | remaining at 0.5 h, 1 µM [6] [%] | IC50 [7] [µM] | IC50 [8] [µM] | Papp A→B at 2 h, 5 µM [9] [×10⁻⁶ cm/s] | efflux ratio at 2 h, 5 µM (MDR1) | AUC [10] [ng·h/mL] | Kp [11] | half-life [12] [min] | AUC (Rattus norvegicus [13]) [ng·h/mL] | F (Rattus norvegicus [14]) [%] | solubility at 1 h, 20000 µM [15] [µM] | Structure (SMILES) |
| --- | --- | --- | --- | --- | --- | --- | --- | --- | --- | --- | --- | --- | --- | --- | --- | --- |
| 9 | 7 | 53 | 52 | 76 | 75 |  |  |  |  |  |  |  |  |  |  | N#Cc1csc(NC(=O)Cn2c(=O)ccc3cc(C(F)(F)F)ccc32)c1-c1nccs1 |
| 6 | 4 | 21 | 43 | 43 | 77 |  |  |  |  |  |  |  |  |  |  | O=C(Cn1c(=O)ccc2cnc(C(F)(F)F)cc21)Nc1scc(Br)c1-c1ncn[nH]1 |
| 2 | 1 | 10 | 60 | 46 | 69 | > 50 | > 50 | 3.43 | 4.18 |  |  |  |  |  |  | N#Cc1ccc2c(ccc(=O)n2CC(=O)Nc2scc(Br)c2-c2ncn[nH]2)c1 |
| 14 | 9 | 32 | 55 | 50 | 83 | > 50 | > 0.5 | 36.8 | 1.8 | 35 | 0.24 | 2.5 | 2720 | 91 |  | O=C(CN1C(=O)CCc2ncccc21)Nc1scc(Br)c1-c1ncn[nH]1 |
| 7 | 4 | 8 | 51 | 60 | 85 |  |  |  |  |  |  |  |  |  |  | O=C(Cn1c(=O)ccc2cnccc21)Nc1scc(Br)c1-c1ncn[nH]1 |
| 8 | 4 | 29 | 4 | 2 | 24 |  |  |  |  |  |  |  |  |  |  | N#Cc1csc(NC(=O)Cn2c(=O)ccc3cc(C(F)(F)F)ccc32)c1-c1ncco1 |
| 3 | 1 | 13 | 33 | 37 | 46 |  |  |  |  |  |  |  |  |  |  | Cn1cnc(-c2c(Br)csc2NC(=O)CN2C(=O)CCc3ncccc32)n1 |
| 8 | 8 | 74 | 50 | 71 | 72 |  |  |  |  |  |  |  |  |  |  | O=C(Cn1c(=O)ccn2nccc12)Nc1scc(Br)c1-c1ncn[nH]1 |
| 8 | 2 | 17 | 17 | 8 | 32 |  |  |  |  |  |  |  |  |  |  | N#Cc1csc(NC(=O)Cn2c(=O)ccc3cc(C(F)(F)F)ccc32)c1-c1cscn1 |
| 5 | 3 | 15 | 14 | 9 | 38 | > 50 | > 50 | 8.31 | 0.68 | 160 | 1.4 | 2.3 | 571 | 40 |  | O=C(Cn1c(=O)ccc2cc(F)c(F)cc21)Nc1scc(Br)c1-c1ncn[nH]1 |
| 6 | 5 | 18 | 84 | 81 | 80 |  |  |  |  |  |  |  |  |  |  | N#Cc1csc(NC(=O)CN2C(=O)CCc3ncccc32)c1-c1nc[nH]n1 |
| 6 | 2 | 12 | 16 | 39 | 64 |  |  |  |  |  |  |  |  |  |  | O=C(Cn1c(=O)ccc2cc(OC(F)(F)F)ccc21)Nc1scc(Br)c1-c1ncn[nH]1 |
| 11 | 10 | 62 | 7 | 1 | 16 |  |  |  |  |  |  |  |  |  |  | N#Cc1csc(NC(=O)CN2C(=O)CCc3ncccc32)c1-c1nccs1 |
| 9 | 6 | 21 | 29 | 25 | 44 |  |  |  |  |  |  |  |  |  |  | O=C(Cn1c(=O)ccc2ccc(C(F)(F)F)cc21)Nc1scc(Br)c1-c1ncn[nH]1 |
| 2 | 1 | 10 | 44 | 62 | 59 |  |  |  |  |  |  |  |  |  |  | N#Cc1ccc2ccc(=O)n(CC(=O)Nc3scc(Br)c3-c3ncn[nH]3)c2c1 |
| 6 | 7 | 66 | 0 | 0 | 11 |  |  |  |  |  |  |  |  |  |  | O=C(CN1C(=O)CCc2ncccc21)Nc1scc(Br)c1-c1ncco1 |
